Measurements published in ChEMBL document CHEMBL3734701, “Synthesis and antibacterial activity of 4″-O-(trans-β-arylacrylamido)carbamoyl azithromycin analogs” (2015).
Converted amounts (≈) assume the structure as drawn.

What was measured:
Assay type in all cases: functional
Streptococcus pneumoniae [1] = experiment: Antibacterial activity against erythromycin-resistant Streptococcus pneumoniae A22072 expressing mefA gene by broth microdilution method
Procedure, shortened: (§1)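 MICs measured in vitro by broth microdilution following NCCL recommendations, against a Gram-positive panel of sensitive and resistant strains. Azithromycin and clarithromycin were tested alongside as references.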

Streptococcus pneumoniae [2] = experiment: Antibacterial activity against erythromycin-resistant Streptococcus pneumoniae B1 expressing ermB gene by broth microdilution method; procedure, shortened: as §1
Streptococcus pneumoniae [3] = experiment: Antibacterial activity against erythromycin-resistant Streptococcus pneumoniae AB11 expressing ermB and mefA genes by broth microdilution method; procedure, shortened: as §1
Staphylococcus aureus [4] = experiment: Antibacterial activity against clinically isolated penicillin-resistant Staphylococcus aureus by broth microdilution method
Procedure, shortened: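 Clinical penicillin-resistant S. aureus isolate, not further characterized, tested in a Gram-positive panel. MIC was measured by broth microdilution following NCCL recommendations, with azithromycin and clarithromycin as references.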

Staphylococcus aureus [5] = experiment: Antibacterial activity against methicillin-susceptible Staphylococcus aureus ATCC 29213 by broth microdilution method; procedure, shortened: as §1
Streptococcus pyogenes [6] = experiment: Antibacterial activity against clinically isolated erythromycin-resistant Streptococcus pyogenes R2 by broth microdilution method; procedure, shortened: as §1
Streptococcus pyogenes [7] = experiment: Antibacterial activity against clinically isolated erythromycin-susceptible Streptococcus pyogenes S2 by broth microdilution method
Procedure, shortened: (§2)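 Broth microdilution MIC following the NCCL-recommended method. Panel of sensitive and resistant Gram-positive strains: S. pyogenes S2 (erythromycin-susceptible clinical isolate), S. aureus ATCC25923 and S. pneumoniae ATCC49619 (erythromycin-susceptible). Azithromycin and clarithromycin were run alongside as references.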

Streptococcus pneumoniae [8] = experiment: Antibacterial activity against erythromycin-susceptible Streptococcus pneumoniae ATCC 49619 by broth microdilution method; procedure, shortened: as §2
Staphylococcus aureus [9] = experiment: Antibacterial activity against erythromycin-susceptible Staphylococcus aureus ATCC 25923 by broth microdilution method; procedure, shortened: as §2

Row | Structure (SMILES) | MIC (Streptococcus pneumoniae [1]) [µg/mL] | MIC (Streptococcus pneumoniae [2]) [µg/mL] | MIC (Streptococcus pneumoniae [3]) [µg/mL] | MIC (Staphylococcus aureus [4]) [µg/mL] | MIC (Staphylococcus aureus [5]) [µg/mL] | MIC (Streptococcus pyogenes [6]) [µg/mL] | MIC (Streptococcus pyogenes [7]) [µg/mL] | MIC (Streptococcus pneumoniae [8]) [µg/mL] | MIC (Staphylococcus aureus [9]) [µg/mL]
1 | CC[C@@H]1OC(=O)[C@H](C)[C@@H](O[C@H]2C[C@@](C)(OC)[C@@H](OC(=O)NNC(=O)/C=C/c3cc(OC)c(OC)c(OC)c3)[C@H](C)O2)[C@@H](C)[C@@H](O[C@@H]2O[C@H](C)C[C@H](N(C)C)[C@H]2O)[C@](C)(O)C[C@@H](C)CN(C)[C@H](C)[C@@H](OC(=O)NCc2ccccc2)[C@]1(C)O | 2 (≈ 1.72 µM) | 32 (≈ 27.6 µM) | 16 (≈ 13.8 µM) | 4 (≈ 3.45 µM) | 4 (≈ 3.45 µM) | 64 (≈ 55.2 µM) | 1 (≈ 0.862 µM) | 0.5 (≈ 0.431 µM) | 1 (≈ 0.862 µM)
2 | CC[C@@H]1OC(=O)[C@H](C)[C@@H](O[C@H]2C[C@@](C)(OC)[C@@H](OC(=O)NNC(=O)/C=C/c3ccccc3OC)[C@H](C)O2)[C@@H](C)[C@@H](O[C@@H]2O[C@H](C)C[C@H](N(C)C)[C@H]2O)[C@](C)(O)C[C@@H](C)CN(C)[C@H](C)[C@@H](OC(=O)NCc2ccc(OC)cc2)[C@]1(C)O | 0.25 (≈ 0.221 µM) | 4 (≈ 3.54 µM) | 8 (≈ 7.08 µM) | 4 (≈ 3.54 µM) | 4 (≈ 3.54 µM) | 64 (≈ 56.6 µM) | 0.25 (≈ 0.221 µM) | 0.25 (≈ 0.221 µM) | 1 (≈ 0.885 µM)
3 | CC[C@H]1OC(=O)[C@@H](C)[C@H](O[C@@H]2C[C@](C)(OC)[C@H](OC(=O)NNC(=O)/C=C/c3ccc([N+](=O)[O-])cc3)[C@@H](C)O2)[C@H](C)[C@H](O[C@H]2O[C@@H](C)C[C@@H](N(C)C)[C@@H]2O)[C@@](C)(O)C[C@H](C)CN(C)[C@@H](C)[C@H](OC(=O)NCc2ccc(OC)cc2)[C@@]1(C)O | 0.5 (≈ 0.437 µM) | 2 (≈ 1.75 µM) | 8 (≈ 6.98 µM) | 8 (≈ 6.98 µM) | 8 (≈ 6.98 µM) | 32 (≈ 27.9 µM) | 0.25 (≈ 0.218 µM) | 1 (≈ 0.873 µM) | 4 (≈ 3.49 µM)
4 | CC[C@@H]1OC(=O)[C@H](C)[C@@H](O[C@@H]2C[C@](C)(OC)[C@H](O)[C@@H](C)O2)[C@@H](C)[C@@H](O[C@@H]2O[C@H](C)C[C@H](N(C)C)[C@H]2O)[C@](C)(O)C[C@@H](C)CN(C)[C@H](C)[C@@H](O)[C@]1(C)O | 4 (≈ 5.34 µM) | > 128 | 256 (≈ 342 µM) | 0.12 (≈ 0.16 µM) | 1 (≈ 1.34 µM) | ≥ 128 | 0.25 (≈ 0.334 µM) | 0.03 (≈ 0.0401 µM) | 0.25 (≈ 0.334 µM)
5 | CC[C@H]1OC(=O)[C@@H](C)[C@H](O[C@@H]2C[C@](C)(OC)[C@H](OC(=O)NNC(=O)/C=C/c3ccc(Br)cc3)[C@@H](C)O2)[C@H](C)[C@H](O[C@H]2O[C@@H](C)C[C@@H](N(C)C)[C@@H]2O)[C@@](C)(O)C[C@H](C)CN(C)[C@@H](C)[C@H](OC(=O)NCc2ccccc2)[C@@]1(C)O | 0.12 (≈ 0.104 µM) | 1 (≈ 0.87 µM) | 1 (≈ 0.87 µM) | 2 (≈ 1.74 µM) | 2 (≈ 1.74 µM) | 16 (≈ 13.9 µM) | 0.25 (≈ 0.218 µM) | 0.25 (≈ 0.218 µM) | 0.5 (≈ 0.435 µM)
6 | CC[C@@H]1OC(=O)[C@H](C)[C@@H](O[C@H]2C[C@@](C)(OC)[C@@H](OC(=O)NNC(=O)/C=C/c3ccccc3OC)[C@H](C)O2)[C@@H](C)[C@@H](O[C@@H]2O[C@H](C)C[C@H](N(C)C)[C@H]2O)[C@](C)(O)C[C@@H](C)CN(C)[C@H](C)[C@@H](OC(=O)NCc2ccccc2)[C@]1(C)O | 0.5 (≈ 0.454 µM) | 16 (≈ 14.5 µM) | 8 (≈ 7.27 µM) | 2 (≈ 1.82 µM) | 2 (≈ 1.82 µM) | 32 (≈ 29.1 µM) | 0.25 (≈ 0.227 µM) | 0.5 (≈ 0.454 µM) | 0.5 (≈ 0.454 µM)
7 | CC[C@H]1OC(=O)[C@@H](C)[C@H](O[C@@H]2C[C@](C)(OC)[C@H](OC(=O)NNC(=O)/C=C/c3ccc([N+](=O)[O-])cc3)[C@@H](C)O2)[C@H](C)[C@H](O[C@H]2O[C@@H](C)C[C@@H](N(C)C)[C@@H]2O)[C@@](C)(O)C[C@H](C)CN(C)[C@@H](C)[C@H](OC(=O)NCc2ccccc2)[C@@]1(C)O | 0.12 (≈ 0.108 µM) | 4 (≈ 3.59 µM) | 2 (≈ 1.79 µM) | 2 (≈ 1.79 µM) | 2 (≈ 1.79 µM) | 16 (≈ 14.3 µM) | 0.5 (≈ 0.448 µM) | 0.25 (≈ 0.224 µM) | 0.5 (≈ 0.448 µM)
8 | CC[C@H]1OC(=O)[C@@H](C)[C@H](O[C@@H]2C[C@](C)(OC)[C@H](OC(=O)NNC(=O)/C=C/c3ccc(Cl)cc3)[C@@H](C)O2)[C@H](C)[C@H](O[C@H]2O[C@@H](C)C[C@@H](N(C)C)[C@@H]2O)[C@@](C)(O)C[C@H](C)CN(C)[C@@H](C)[C@H](OC(=O)NCc2ccccc2)[C@@]1(C)O | 0.25 (≈ 0.226 µM) | 4 (≈ 3.62 µM) | 2 (≈ 1.81 µM) | 2 (≈ 1.81 µM) | 4 (≈ 3.62 µM) | 16 (≈ 14.5 µM) | 0.5 (≈ 0.453 µM) | 0.5 (≈ 0.453 µM) | 1 (≈ 0.905 µM)
9 | CC[C@@H]1OC(=O)[C@H](C)[C@@H](O[C@H]2C[C@@](C)(OC)[C@@H](OC(=O)NNC(=O)/C=C/c3ccccc3)[C@H](C)O2)[C@@H](C)[C@@H](O[C@@H]2O[C@H](C)C[C@H](N(C)C)[C@H]2O)[C@](C)(O)C[C@@H](C)CN(C)[C@H](C)[C@@H](OC(=O)NCc2ccc(OC)cc2)[C@]1(C)O | 0.25 (≈ 0.227 µM) | 2 (≈ 1.82 µM) | 8 (≈ 7.27 µM) | 4 (≈ 3.64 µM) | 4 (≈ 3.64 µM) | 32 (≈ 29.1 µM) | 0.25 (≈ 0.227 µM) | 0.25 (≈ 0.227 µM) | 1 (≈ 0.909 µM)
10 | CC[C@@H]1OC(=O)[C@H](C)[C@@H](O[C@H]2C[C@@](C)(OC)[C@@H](OC(=O)NNC(=O)/C=C/c3ccco3)[C@H](C)O2)[C@@H](C)[C@@H](O[C@@H]2O[C@H](C)C[C@H](N(C)C)[C@H]2O)[C@](C)(O)C[C@@H](C)CN(C)[C@H](C)[C@@H](OC(=O)NCc2ccc(OC)cc2)[C@]1(C)O | 0.25 (≈ 0.229 µM) | 2 (≈ 1.83 µM) | 8 (≈ 7.34 µM) | 2 (≈ 1.83 µM) | 4 (≈ 3.67 µM) | 64 (≈ 58.7 µM) | 0.25 (≈ 0.229 µM) | 0.5 (≈ 0.459 µM) | 1 (≈ 0.917 µM)
11 | CC[C@H]1OC(=O)[C@@H](C)[C@H](O[C@@H]2C[C@](C)(OC)[C@H](OC(=O)NNC(=O)/C=C/c3ccc(OC)c(OC)c3)[C@@H](C)O2)[C@H](C)[C@H](O[C@H]2O[C@@H](C)C[C@@H](N(C)C)[C@@H]2O)[C@@](C)(O)C[C@H](C)CN(C)[C@@H](C)[C@H](OC(=O)NCc2ccc(OC)cc2)[C@@]1(C)O | 0.25 (≈ 0.215 µM) | 2 (≈ 1.72 µM) | 8 (≈ 6.89 µM) | 4 (≈ 3.45 µM) | 4 (≈ 3.45 µM) | 64 (≈ 55.2 µM) | 0.5 (≈ 0.431 µM) | 0.5 (≈ 0.431 µM) | 2 (≈ 1.72 µM)
12 | CC[C@H]1OC(=O)[C@@H](C)[C@H](O[C@@H]2C[C@](C)(OC)[C@H](OC(=O)NNC(=O)/C=C/c3ccc(OC)c(OC)c3)[C@@H](C)O2)[C@H](C)[C@H](O[C@H]2O[C@@H](C)C[C@@H](N(C)C)[C@@H]2O)[C@@](C)(O)C[C@H](C)CN(C)[C@@H](C)[C@H](OC(=O)NCc2ccccc2)[C@@]1(C)O | 2 (≈ 1.77 µM) | 64 (≈ 56.6 µM) | 64 (≈ 56.6 µM) | 2 (≈ 1.77 µM) | 4 (≈ 3.54 µM) | 64 (≈ 56.6 µM) | 0.25 (≈ 0.221 µM) | 0.06 (≈ 0.0531 µM) | 0.5 (≈ 0.442 µM)
13 | CC[C@H]1OC(=O)[C@H](C)[C@@H](O[C@H]2C[C@@](C)(OC)[C@@H](O)[C@H](C)O2)[C@H](C)[C@@H](O[C@@H]2O[C@H](C)C[C@H](N(C)C)[C@H]2O)[C@](C)(O)C[C@@H](C)C(=O)[C@H](C)[C@@H](O)[C@]1(C)O [ERYTHROMYCIN] | 8 (≈ 10.9 µM) | > 128 | 256 (≈ 349 µM) | 0.25 (≈ 0.341 µM) | 0.12 (≈ 0.164 µM) | ≥ 128 | 0.12 (≈ 0.164 µM) | 0.03 (≈ 0.0409 µM) | 0.06 (≈ 0.0818 µM)
